Measurements: ChEMBL document CHEMBL1140462, “Convenient synthesis of indeno[1,2-c]isoquinolines as constrained forms of 3-arylisoquinolines and docking study of a topoisomerase I inhibitor into DNA-topoisomerase I complex” (Bioorg Med Chem Lett, 2007)
The source made the active and inactive calls. No cut-off for these calls is given here.

Key:
[1] = tested on: A549; experiment: Cytotoxicity against human A549 cells by SRB assay; format: functional, cell-based
In short: (§1)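 Panel of four human tumour lines: A549 (lung), SKOV-3 (ovarian), SK-MEL-2 (melanoma) and HCT 15 (colon). Each was exposed to compound in vitro, and cytotoxicity was read out by sulforhodamine B (SRB) staining.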

[2] = tested on: HCT-15; experiment: Cytotoxicity against human HCT15 cells by SRB assay; format: functional, cell-based; in short: as §1
[3] = tested on: SK-MEL-2; experiment: Cytotoxicity against human SK-MEL-2 cells by SRB assay; format: functional, cell-based; in short: as §1
[4] = Cytotoxicity against human OV3 cells by SRB assay; format: functional, cell-based; in short: as §1
[5] = biological target: T1, DNA topoisomerase 1 (Homo sapiens) (UniProt P11387); experiment: Inhibition of topoisomerase 1 by supercoiled DNA unwinding method relative to camptothecin; format: functional
T1 sequence (whole entry): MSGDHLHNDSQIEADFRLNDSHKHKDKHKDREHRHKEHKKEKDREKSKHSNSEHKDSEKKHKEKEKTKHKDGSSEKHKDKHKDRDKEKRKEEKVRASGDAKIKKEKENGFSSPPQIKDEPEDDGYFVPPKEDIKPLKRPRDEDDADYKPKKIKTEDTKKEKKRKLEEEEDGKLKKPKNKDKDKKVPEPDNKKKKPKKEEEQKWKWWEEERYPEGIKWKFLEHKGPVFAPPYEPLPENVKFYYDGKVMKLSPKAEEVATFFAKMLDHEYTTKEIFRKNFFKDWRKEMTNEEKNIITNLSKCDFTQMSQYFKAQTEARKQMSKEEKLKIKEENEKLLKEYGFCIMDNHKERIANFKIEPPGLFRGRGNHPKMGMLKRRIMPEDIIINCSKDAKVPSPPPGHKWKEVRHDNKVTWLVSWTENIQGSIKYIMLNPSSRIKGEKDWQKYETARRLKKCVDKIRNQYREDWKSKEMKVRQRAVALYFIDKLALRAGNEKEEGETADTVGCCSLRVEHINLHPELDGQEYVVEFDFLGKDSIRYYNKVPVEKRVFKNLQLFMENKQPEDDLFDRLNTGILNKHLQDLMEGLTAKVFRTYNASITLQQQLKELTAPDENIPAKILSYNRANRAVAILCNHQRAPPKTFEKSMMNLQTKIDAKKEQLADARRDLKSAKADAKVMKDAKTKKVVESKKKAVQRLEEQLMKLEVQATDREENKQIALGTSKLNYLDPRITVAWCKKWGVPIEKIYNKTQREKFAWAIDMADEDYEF

Row | SMILES | IC50 [1] [µM] | IC50 [2] [µM] | IC50 [3] [µM] | IC50 [4] [µM] | Activity [5]
1 | COC1c2ccccc2-c2c1c1cc(C)ccc1c(=O)n2C (stereo not drawn) | 130 | 20.9 | 70.3 | 60.1 | 
2 | COc1ccc(Cn2c3c(c4cc(C)ccc4c2=O)Cc2ccccc2-3)cc1 | 51 | 8.9 | 31.9 | 23.2 | 
3 | COc1ccc(Cn2c3c(c4cc(C)ccc4c2=O)C(OCC(C)C)c2ccccc2-3)cc1 (stereo not drawn) | 1.87 |  | 2.07 | 1.63 | Active
4 | Cc1ccc2c(=O)n(C)c3c(c2c1)Cc1ccccc1-3 | 130 | 20.1 | 80.3 | 261 | 
5 | CCOC1c2ccccc2-c2c1c1cc(C)ccc1c(=O)n2C (stereo not drawn) | 90 | 20.6 | 40.9 | 70.9 | 
6 | COc1cccc2c1C(=O)c1c(O)c3c(c(O)c1C2=O)C[C@@](O)(C(=O)CO)C[C@@H]3O[C@H]1C[C@H](N)[C@H](O)[C@H](C)O1 (stereo in doubt) [DOXORUBICIN] |  |  |  | 1.17 | 
7 | Cc1ccc2c(=O)n(C)c3c(c2c1)C(=O)c1ccccc1-3 | 20.1 | 14.3 | 17.1 | 16.3 | 
8 | COc1ccc(Cn2c3c(c4cc(C)ccc4c2=O)C(OC)c2ccccc2-3)cc1 (stereo not drawn) | 10.2 | 1.11 | 15.2 | 1.36 | 
9 | CCCCCOC1c2ccccc2-c2c1c1cc(C)ccc1c(=O)n2C (stereo not drawn) | 16.2 | 22 | 26.5 | 13.3 | 
10 | CCOC1c2ccccc2-c2c1c1cc(C)ccc1c(=O)n2Cc1ccc(OC)cc1 (stereo not drawn) | 6.71 | 1.93 | 3.6 | 5.89 | 
11 | CC[C@@]1(O)C(=O)OCc2c1cc1n(c2=O)Cc2cc3ccccc3nc2-1 [CAMPTOTHECIN] | 0.067 | 0.08 | 0.075 | 0.024 | Active
12 | COc1ccc(Cn2c3c(c4cc(C)ccc4c2=O)C(O)c2ccccc2-3)cc1 (stereo not drawn) | 100 | 20.2 | 181 | 71 | 
13 | CCCOC1c2ccccc2-c2c1c1cc(C)ccc1c(=O)n2C (stereo not drawn) | 40.6 | 10.9 | 80.3 | 70.7 | 
14 | COc1ccc(Cn2c3c(c4cc(C)ccc4c2=O)C(OC(C)C)c2ccccc2-3)cc1 (stereo not drawn) | 6.22 | 0.91 | 2.43 | 1.21 | Active
15 | CCCCOC1c2ccccc2-c2c1c1cc(C)ccc1c(=O)n2Cc1ccc(OC)cc1 (stereo not drawn) | 3.24 | 4.4 | 3.37 | 2.01 | 
16 | CCCOC1c2ccccc2-c2c1c1cc(C)ccc1c(=O)n2Cc1ccc(OC)cc1 (stereo not drawn) | 3.45 | 1.42 | 6.26 | 5.76 | Active
17 | CCCCOC1c2ccccc2-c2c1c1cc(C)ccc1c(=O)n2C (stereo not drawn) | 110 | 10.2 | 20.9 | 30.5 | 
18 | Cn1c2c(c3ccccc3c1=O)Cc1ccccc1-2 | 30.1 | 20.5 | 130 | 30.6 | 
19 | Cc1ccc2c(=O)n(C)c3c(c2c1)C(OCC(C)C)c1ccccc1-3 (stereo not drawn) | 28.2 | 27.4 | 10.5 | 38.4 | 
20 | COc1ccc(Cn2c3c(c4cc(C)ccc4c2=O)C(=O)c2ccccc2-3)cc1 | 155 | 171 | 158 | 102 | 
21 | CCCCCOC1c2ccccc2-c2c1c1cc(C)ccc1c(=O)n2Cc1ccc(OC)cc1 (stereo not drawn) | 11.2 | 5.59 | 11.2 | 5.7 | 
22 | Cn1c2c(c3ccccc3c1=O)C(=O)c1ccccc1-2 | 23.5 | 30.6 | 90.2 | 81 | 
